Measured values taken from ChEMBL document CHEMBL5712918, “Targeting methyltransferase PRMT5 retards the carcinogenesis and metastasis of HNSCC via epigenetically inhibiting Twist1 transcription” (Neoplasia, 2020).
Active and inactive are the calls of the source. The calls are words filed in the database; no cut-off is given here.

Key:
[1] = target: Protein arginine N-methyltransferase 5 (Homo sapiens) (UniProt O14744); test: Inhibition of PRMT5 in human SCC-25 cells assessed as reduction in H4R3me2 protein expression at 10 uM incubated for 4 days by western blot analysis; assay type: cell-based; settings: time 4.0 day
[2] = Toxicity in BALB/c nude mouse xenografted with human tongue squamous carcinoma cells assessed as effect on liver morphology at 30 mg/kg; assay type: organism-based; settings: in vivo
SCC-25 [3] = test: Antimigratory activity against human SCC-25 cells assessed as reduction in cell migration at 10 uM for 4 days by transwell assay; assay type: functional, cell-based; settings: time 4.0 day
In short: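 Transwell migration and invasion with 8-μm pore inserts. HSC6 or SCC25 cells, including lines stably overexpressing Flag-Twist1, treated at 10 μM for 4 days. Mean ± SD of three independent experiments, one-way ANOVA.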

[4] = system: Squamous carcinoma cell line; test: Antitumor activity against human squamous carcinoma cells in BALB/c nude PDX xenograft mouse assessed as reduction in Ki67-positive cells at 30 mg/kg by IHC analysis; assay type: functional, organism-based
In short: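 PDX: tongue squamous carcinoma tissue minced into 1∼2 mm3 pieces and passaged in BALB/c nude mice. P2 tissue implanted subcutaneously into 4-week-old mice, randomised at 50 mm3 tumour size to control or 30 mg/kg (n = 6 each). Volume change followed, and Ki-67 IHC quantified. Mean ± SD, Student's t test.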

SCC-25 [5] = test: Antiproliferative activity against human SCC-25 cells assessed as reduction in cell vaibility at 1 to 10 uM by CCK-8 assay; assay type: functional, cell-based; settings: dose 1-10 µM
In short: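 Proliferation of HSC6 and SCC25 cells read by CCK-8 conversion. Mean ± SD of three independent experiments, Student's t test.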

[6] = target: Protein arginine N-methyltransferase 5 (Homo sapiens) (UniProt O14744); test: Inhibition of PRMT5 in human SCC-25 cells assessed as reduction in Twist1 mRNA expression at 10 uM incubated for 4 days by RT-qPCR analysis; assay type: cell-based; settings: time 4.0 day
In short: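 HSC6 or SCC25 cells exposed to 10 μM for 4 days. Twist1 mRNA measured by quantitative RT-PCR. Mean ± SD of three independent experiments, Student's t test.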

SCC-25 [7] = test: Antimigratory activity against human SCC-25 cells assessed as reduction in cell migration after 48 hrs incubated for 48 hrs by transwell assay; assay type: functional, cell-based
[8] = target: Protein arginine N-methyltransferase 5 (Homo sapiens) (UniProt O14744); test: Inhibition of PRMT5 in human SCC-25 cells assessed as increase in E-cadherin protein expression level at 10 uM incubated for 4 days by western blot analysis; settings: time 4.0 day
HSC-6 [9] = test: Antitumor activity against human HSC-6 cells xenografted in BALB/c nude mouse assessed as reduction in Ki67-positive tumor cell at 15 to 30 mg/kg by immunohistochemistry analysis; assay type: functional, organism-based; settings: dose 15-30 mg/kg
In short: (§1)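 HSC6 subcutaneous xenograft: 6 × 10^7 cells into the back of 4-week-old BALB/c nude mice, dosed at 15 or 30 mg/kg. IHC with Ki67 1:400 or Twist1 1:250. Percent positive cells from 5 random fields per sample. Student's t test; Twist1 groups n = 6/6.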

SCC-25 [10] = test: Antiproliferative activity against human SCC-25 cells assessed as reduction in colony formation at 0.5 to 5 uM after 10 to 14 days […]; assay type: functional, cell-based; settings: dose 0.5-5 µM, time 10-14 day
In short: (§2)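 Colony formation: cells dispersed to single cells and seeded at 500 cells/well in 6-well plates. Grown 10–14 days until macroscopic clones appeared, then formaldehyde-fixed and crystal violet-stained. Clone formation rate from clones counted by eye.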

HSC-6 [11] = test: Anti-invasive activity against human HSC-6 cells assessed as reduction in cell invasion after 48 hrs incubated for 48 hrs by transwell assay; assay type: functional, cell-based
HSC-6 [12] = test: Antitumor activity against human HSC-6 cells xenografted in BALB/c nude mouse assessed as reduction in number of Twist1 positive cells at 30 mg/kg by IHC staining; assay type: functional, organism-based; in short: as §1
Rattus norvegicus = test: Antitumor activity against 4-Nitroquinoline-1-Oxide induced cancer Sprague-Dawley rat carcinogenic model assessed as dysplasia area of tongue tissue at 30 mg/kg, iv administered on week 12 and measured on week 22 (reference value: 13.3%); assay type: functional; settings: time 10 weeks
HSC-6 [13] = test: Antimigratory activity against human HSC-6 cells assessed as reduction in cell migration after 48 hrs incubated for 48 hrs by transwell assay; assay type: functional, cell-based
[14] = target: Protein arginine N-methyltransferase 5 (Homo sapiens) (UniProt O14744); test: Inhibition of PRMT5 in human SCC-25 cells assessed as reduction in Twist1 protein expression at 10 uM incubated for 4 days by western blot analysis; assay type: cell-based; settings: time 4.0 day
In short: (§3)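 HSC6 or SCC25 cells treated with 10 μM for 4 days. E-cadherin, N-cadherin and Twist1 proteins detected by immunoblot.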

[15] = target: Protein arginine N-methyltransferase 5 (Homo sapiens) (UniProt O14744); test: Inhibition of PRMT5 in human SCC-25 cells assessed as reduction in WDR5 occupancy in Twist1 promoter region at 10 uM incubated for 4 days by Chip-qPCR analysis; assay type: cell-based; settings: time 4.0 day
In short: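 SCC25 cells exposed to inhibitor at 10 μM for 4 days. ChIP used a commercial kit with anti-WDR5 or anti-Set1 (1:50), and binding at the Twist1 promoter was quantified by qPCR. Mean ± SD of three independent experiments, Student's t test.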

[16] = Toxicity in BALB/c nude mouse xenografted with human HSC6 cells assessed as effect on body weight at 15 to 30 mg/kg; assay type: organism-based; settings: in vivo, dose 15-30 mg/kg
In short: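 Subcutaneous xenograft in 4-week-old BALB/c nude mice given 6 × 10^7 HSC6 cells into the back. Groups were control, 15 mg/kg and 30 mg/kg. Body weight was monitored and major organs were examined for toxicity.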

HSC-6 [17] = test: Antiproliferative activity against human HSC-6 cells assessed as reduction in colony formation at 0.5 to 5 uM after 10 to 14 days […]; assay type: functional, cell-based; settings: dose 0.5-5 µM, time 10-14 day; in short: as §2
[18] = Toxicity in BALB/c nude mouse xenografted with human HSC6 cells of orthotopic tumor assessed as effect on body weight at 30 mg/kg; assay type: organism-based; settings: in vivo
In short: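 Orthotopic model: 5 × 10^5 HSC6 cells injected submucosally into the tongue of 4-week-old BALB/c nude mice. Control vs 30 mg/kg (n = 12 each). Body weight was followed, and cervical lymph nodes were stained with pan-cytokeratin.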

[19] = Toxicity in BALB/c nude mouse xenografted with human squamous carcinoma cells assessed as effect on body weight at 30 mg/kg; assay type: organism-based; settings: in vivo
HSC-6 [20] = test: Antitumor activity against human HSC-6 cells xenografted in BALB/c nude mouse model of orthotopic tumor assessed as as reduction in distant metastasis in liver at 30 mg/kg by H and E analysis; assay type: functional, organism-based
[21] = target: Protein arginine N-methyltransferase 5 (Homo sapiens) (UniProt O14744); test: Inhibition of PRMT5 in human SCC-25 cells assessed as increase in E-cadherin protein expression level at 10 uM incubated for 4 days by western blot analysis; assay type: cell-based; settings: time 4.0 day; in short: as §3
SCC-25 [22] = test: Antimigratory activity against human SCC-25 cells assessed as reduction in cell invasion after 48 hrs incubated for 48 hrs by transwell assay; assay type: functional, cell-based
[23] = target: Protein arginine N-methyltransferase 5 (Homo sapiens) (UniProt O14744); test: Inhibition of PRMT5 in human SCC-25 cells over expressing Twist1 assessed as decrease in E-cadherin protein level at 10 uM incubated for 4 days by immunoblot analysis; assay type: cell-based; settings: time 4.0 day
In short: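 SCC25 cells stably overexpressing Flag-tagged Twist1 were treated with or without 10 μM inhibitor for 4 days, then immunoblotted for Twist1, N-cadherin and E-cadherin.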

Sequence of Protein arginine N-methyltransferase 5 (Homo sapiens) (O14744 whole entry): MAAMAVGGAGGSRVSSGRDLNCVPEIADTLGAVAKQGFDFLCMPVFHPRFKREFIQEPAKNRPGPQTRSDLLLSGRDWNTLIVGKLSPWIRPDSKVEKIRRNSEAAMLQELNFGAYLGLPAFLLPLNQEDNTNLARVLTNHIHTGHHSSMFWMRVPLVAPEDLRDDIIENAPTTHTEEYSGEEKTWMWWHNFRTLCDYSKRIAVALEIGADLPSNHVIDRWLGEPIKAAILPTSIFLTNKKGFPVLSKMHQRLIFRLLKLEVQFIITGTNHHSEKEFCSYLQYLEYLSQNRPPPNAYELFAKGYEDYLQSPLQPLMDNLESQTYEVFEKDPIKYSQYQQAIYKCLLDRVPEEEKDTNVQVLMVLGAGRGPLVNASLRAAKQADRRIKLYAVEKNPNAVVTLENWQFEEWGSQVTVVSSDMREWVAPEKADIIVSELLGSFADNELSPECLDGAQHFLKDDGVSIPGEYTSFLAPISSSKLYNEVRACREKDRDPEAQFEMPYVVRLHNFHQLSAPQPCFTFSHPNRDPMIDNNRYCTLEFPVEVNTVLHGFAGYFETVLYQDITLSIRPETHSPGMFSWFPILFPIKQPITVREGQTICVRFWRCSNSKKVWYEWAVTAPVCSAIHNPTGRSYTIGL

## O=C(NC[C@H](O)CN1CCc2ccccc2C1)c1cc(NC2COC2)ncn1
[1]
  inhibition: Active
[2]
  Activity: Non-Toxic
SCC-25 [3]
  Activity: Active
[4]
  Activity: Active
SCC-25 [5]
  Activity: Active
[6]
  inhibition: Active
SCC-25 [7]
  Activity: Active
[8]
  inhibition: Active
HSC-6 [9]
  Activity: Active
SCC-25 [10]
  Activity: Active
HSC-6 [11]
  Activity: Active
HSC-6 [12]
  Activity: Active
Rattus norvegicus
  Activity: 15.4%
HSC-6 [13]
  Activity: Active
[14]
  inhibition: Active
[15]
  inhibition: Active
[16]
  Activity: Non-Toxic
HSC-6 [17]
  Activity: Active
[18]
  Activity: Non-Toxic
[19]
  Activity: Non-Toxic
HSC-6 [20]
  Activity: Active
[21]
  inhibition: Active
SCC-25 [22]
  Activity: Active
[23]
  inhibition: inactive
